In PMC4493932 (MedChemComm, 2013):
Like-named read-outs stand apart in the source and are kept apart here. Marks after values point to notes of the source that are not given here. Blank lines part the entries; values can stand above or below the compound they belong to.

Assays:
P2Y6R = conditions: cited from earlier work; for EC50: read-out: P2Y6R agonist EC50
[1] = biological target: P2Y6R expressed on 1321N1 astrocytoma cells (Homo sapiens, UniProt Q15077); test: Flow cytometry; assay type: cell-based; conditions: for Inhibition of fluorescent binding of 16 to 1321N1-P2Y6R cells: 30 min pre-incubation, then 16 for 2 min, FCM
How it was run: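 1321N1 human astrocytoma cells stably expressing human P2Y6R were pre-incubated 30 min with known P2Y6R ligands. Cells were then exposed for 2 min to an Alexa Fluor 488-conjugated nucleotide agonist, and labeling was read by flow cytometry. Fluorescence was converted to MESF. Nonspecific binding was defined with 100 μM UDP, and autofluorescence came from receptor-expressing cells without probe.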

[2] = biological target: P2Y6R-expressing 1321N1 astrocytoma cells (Homo sapiens, UniProt Q15077); test: Fluorescence/confocal microscopy of P2Y6R-expressing 1321N1 astrocytoma cells; assay type: cell-based; conditions: for Inhibition of fluorescent labeling by 16 (micrographs): 500 nM, 30 min preincubation at 37 °C, 16 500 nM, 60 min
How it was run: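 Stably P2Y6R-expressing 1321N1 astrocytoma cells were exposed to an Alexa Fluor 488-conjugated nucleotide agonist (500 nM, 60 min, 37 °C), with or without a known P2Y6R agonist or a diisothiocyanate antagonist. Green fluorescence was imaged on a fluorescence microscope (excitation 495 nm, emission 519 nm).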

human (h) P2Y6R = human (h) P2Y6R (Homo sapiens, UniProt Q15077); test: PLC activation in 1321N1 human astrocytoma cells stably expressing the hP2Y6R; assay type: cell-based
How it was run: (§1)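 Agonist-induced phospholipase C activation in 1321N1 human astrocytoma cells stably expressing recombinant human P2Y6, P2Y2 or P2Y4 receptor. EC50 values are given as mean ± SEM. Efficacy is expressed as percent of the maximal activation by a full agonist at 10 μM. Subtype selectivity is taken as the ratio of EC50 values.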

hP2Y4R = hP2Y4R (Homo sapiens, UniProt P51582); test: PLC activation in 1321N1 cells stably expressing the hP2Y4R; assay type: cell-based; conditions: percent of maximal activation by full agonist at 10 μM
How it was run: as §1

hP2Y2R = hP2Y2R (Homo sapiens, UniProt P41231); test: PLC activation in 1321N1 cells stably expressing the hP2Y2R; assay type: cell-based; conditions: for EC50: read-out: Potency, EC50, P2Y2, 1321N1 astrocytoma cells expressing recombinant hP2Y2, mean ± SEM, NE = no effect
How it was run: as §1

[3] = system: control 1321N1 astrocytoma cells; test: FCM labeling of control 1321N1 astrocytoma cells; assay type: cell-based, human; conditions: 60 min incubation
How it was run: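 Whole-cell flow cytometry labelling with the Alexa Fluor 488-tagged test compound, 400 nM. Autofluorescence came from cells without the probe. Nonspecific binding was taken in the presence of 100 μM UDP, and specific binding is total minus nonspecific. Fluorescence was converted to molecules of equivalent soluble fluorochrome (MESF). Histograms are from one of three independent experiments.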

hP2Y1R = hP2Y1R (Homo sapiens, UniProt P47900); test: Labeling of 1321N1 cells expressing the hP2Y1R; assay type: cell-based; conditions: data not shown
[4] = system: 1321N1 astrocytoma cells not expressing a P2YR; test: Fluorescence microscopy of 1321N1 astrocytoma cells not expressing a P2YR; assay type: cell-based, human; conditions: incubated with 16
How it was run: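 Confocal microscopy of 1321N1 astrocytoma cells incubated with the fluorescent test compound at 2 μM (figure panels give 1 μM) for 60 min at 37 °C. Cell-associated fluorescence was compared with receptor-expressing cells and with cells without the probe.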

hP2Y14R = biological target: T1, hP2Y14R (Homo sapiens, UniProt Q15391); assay type: cell-based; conditions: concentrations up to 10 μM; C6 rat glioma cells
T1 sequence (Q15391 1-338): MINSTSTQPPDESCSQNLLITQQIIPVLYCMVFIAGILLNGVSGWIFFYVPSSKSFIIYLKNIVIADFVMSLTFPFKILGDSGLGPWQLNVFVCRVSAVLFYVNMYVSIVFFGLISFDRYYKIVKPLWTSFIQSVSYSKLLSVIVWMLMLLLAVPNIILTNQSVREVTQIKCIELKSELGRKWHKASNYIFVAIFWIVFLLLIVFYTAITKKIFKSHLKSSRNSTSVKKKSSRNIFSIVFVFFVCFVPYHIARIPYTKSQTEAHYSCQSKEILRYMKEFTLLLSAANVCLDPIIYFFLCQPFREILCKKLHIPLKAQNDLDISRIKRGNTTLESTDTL

Sequence of hP2Y2R (P41231 whole entry): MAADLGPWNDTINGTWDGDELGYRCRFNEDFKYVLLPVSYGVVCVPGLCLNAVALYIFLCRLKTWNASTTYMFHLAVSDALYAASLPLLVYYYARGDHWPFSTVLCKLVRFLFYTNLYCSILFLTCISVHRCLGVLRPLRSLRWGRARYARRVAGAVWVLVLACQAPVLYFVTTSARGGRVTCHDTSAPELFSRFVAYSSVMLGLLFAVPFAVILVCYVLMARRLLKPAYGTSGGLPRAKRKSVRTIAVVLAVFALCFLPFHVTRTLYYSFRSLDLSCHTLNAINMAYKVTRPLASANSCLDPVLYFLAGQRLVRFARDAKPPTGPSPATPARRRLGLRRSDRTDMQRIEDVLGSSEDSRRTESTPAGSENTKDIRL
Sequence of hP2Y4R (P51582 whole entry): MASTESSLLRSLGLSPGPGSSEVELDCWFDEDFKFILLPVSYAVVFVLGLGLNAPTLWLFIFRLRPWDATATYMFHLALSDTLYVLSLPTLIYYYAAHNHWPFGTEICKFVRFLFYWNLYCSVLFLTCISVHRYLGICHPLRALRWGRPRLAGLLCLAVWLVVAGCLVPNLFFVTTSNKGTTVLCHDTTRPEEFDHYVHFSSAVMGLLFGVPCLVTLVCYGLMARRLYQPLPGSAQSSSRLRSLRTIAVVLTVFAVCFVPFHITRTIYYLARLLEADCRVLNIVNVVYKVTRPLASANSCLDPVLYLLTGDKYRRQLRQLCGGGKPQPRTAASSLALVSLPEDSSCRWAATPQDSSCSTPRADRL
Sequence of P2Y6R-expressing 1321N1 astrocytoma cells (Q15077 whole entry): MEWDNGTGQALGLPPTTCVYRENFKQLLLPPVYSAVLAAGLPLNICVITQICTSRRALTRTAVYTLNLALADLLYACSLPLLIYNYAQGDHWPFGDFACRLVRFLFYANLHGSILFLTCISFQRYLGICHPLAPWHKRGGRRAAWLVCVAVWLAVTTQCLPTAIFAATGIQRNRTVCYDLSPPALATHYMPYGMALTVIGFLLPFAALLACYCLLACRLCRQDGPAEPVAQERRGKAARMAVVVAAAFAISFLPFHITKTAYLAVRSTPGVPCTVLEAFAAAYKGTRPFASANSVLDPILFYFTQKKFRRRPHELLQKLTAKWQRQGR
Sequence of human (h) P2Y6R (Q15077 whole entry): as above
Sequence of P2Y6R expressed on 1321N1 astrocytoma cells (Q15077 whole entry): as above
Sequence of hP2Y1R (P47900 whole entry): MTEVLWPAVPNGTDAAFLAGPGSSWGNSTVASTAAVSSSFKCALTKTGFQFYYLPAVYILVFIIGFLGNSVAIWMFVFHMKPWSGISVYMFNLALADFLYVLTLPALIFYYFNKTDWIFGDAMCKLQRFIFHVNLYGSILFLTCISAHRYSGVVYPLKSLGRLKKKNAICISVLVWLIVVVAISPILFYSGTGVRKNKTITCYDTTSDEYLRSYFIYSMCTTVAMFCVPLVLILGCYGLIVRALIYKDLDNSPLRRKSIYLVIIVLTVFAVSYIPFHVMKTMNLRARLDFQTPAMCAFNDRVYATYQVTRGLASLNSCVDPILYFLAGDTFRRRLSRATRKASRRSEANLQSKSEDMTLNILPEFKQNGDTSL

Compound: O=c1ccn([C@@H]2O[C@H](COP(=O)(O)OP(=O)(O)O)[C@@H](O)[C@H]2O)c(=O)[nH]1 [Compound 1, Uridine 5′-diphosphate]
EC50 (P2Y6R; endogenous agonist): 300 nM
Inhibition of fluorescent binding of 16 to 1321N1-P2Y6R cells ([1]; 10 μM): significant reduction of labeling

Compound: O=C(Cn1c(=O)ccn([C@@H]2O[C@H](COP(=O)(O)OP(=O)(O)O)[C@@H](O)[C@H]2O)c1=O)c1ccccc1 [Compound 2, 3-phenacyl-UDP]
EC50 (P2Y6R): 70 nM

Compound: O=c1[nH]/c(=N\OCc2ccccc2)ccn1[C@@H]1O[C@H](COP(=O)(O)OP(=O)(O)O)[C@@H](O)[C@H]1O [Compound 6, N^4-benzyloxy-CDP]
P2Y6R selectivity vs. P2Y2R (P2Y6R): 82 fold
P2Y6R selectivity vs. P2Y4R (P2Y6R): 44 fold

Compound: CO/N=c1/ccn([C@@H]2O[C@H](COP(=O)(O)OP(=O)(O)OP(=O)(O)Oc3ccc4ccccc4c3)[C@@H](O)[C@H]2O)c(=O)[nH]1 [Compound 20]
% activation, P2Y4 (hP2Y4R): <50% ^c

Compound: S=C=Nc1cccc(NC(=S)NCCCCNC(=S)Nc2cccc(N=C=S)c2)c1 [MRS2578]
Inhibition of fluorescent binding of 16 to 1321N1-P2Y6R cells ([1]; 1 μM): significant reduction of labeling
Inhibition of fluorescent labeling by 16 (micrographs) [2]: inhibit fluorescent labeling

Second part, led by results:

Inhibition of fluorescent binding of 16 to 1321N1-P2Y6R cells ([1]; 0.5 μM): significant reduction of labeling
Inhibition of fluorescent labeling by 16 (micrographs) [2]: inhibit fluorescent labeling
Compound: CO/N=c1/ccn([C@@H]2O[C@H](COP(=O)(O)OP(=O)(O)OP(=O)(O)OC[C@H]3O[C@@H](n4ccc(=O)[nH]c4=O)[C@H](O)[C@@H]3O)[C@@H](O)[C@H]2O)c(=O)[nH]1 [Compound 8, P^1-(Uridine 5′-)-P^4-(N^4-methoxycytidine 5′-) triphosphate]

Selectivity toward the P2Y6R in comparison to the P2Y4R (human (h) P2Y6R; ratio of EC50 values): > 260 fold
Compound: O=c1[nH]/c(=N\OCc2cccc(Br)c2)ccn1[C@@H]1O[C@H](COP(=O)(O)OP(=O)(O)O)[C@@H](O)[C@H]1O [Compound 10]

% activation, P2Y4 (hP2Y4R): <50% ^c
EC50 (hP2Y2R): > 10000 nM
Compound: O=c1[nH]/c(=N\OCc2ccc(I)cc2)ccn1[C@@H]1O[C@H](COP(=O)(O)OP(=O)(O)O)[C@@H](O)[C@H]1O [Compound 13]

% activation, P2Y4 (hP2Y4R): <50% ^c
% activation, P2Y2 (hP2Y2R; percent of maximal activation by full agonist at 10 μM): <50% ^c
Compound: C#CCCOP(=O)(O)OP(=O)(O)OP(=O)(O)OC[C@H]1O[C@@H](n2cc/c(=N/OCc3ccccc3)[nH]c2=O)[C@H](O)[C@@H]1O [Compound 22]

Potency, EC50, P2Y6 (human (h) P2Y6R; 1321N1 astrocytoma cells expressing recombinant hP2Y6, mean ± SEM): nearly inactive
% activation, P2Y4 (hP2Y4R): <50% ^c
EC50 (hP2Y2R): > 10000 nM
Compound: C#CCCCOP(=O)(O)OP(=O)(O)OP(=O)(O)OC[C@H]1O[C@@H](n2cc/c(=N/OCc3ccccc3)[nH]c2=O)[C@H](O)[C@@H]1O [Compound 23]

Selectivity toward the P2Y6R in comparison to the P2Y2R (human (h) P2Y6R; ratio of EC50 values): 280 fold
Selectivity toward the P2Y6R in comparison to the P2Y4R (human (h) P2Y6R; ratio of EC50 values): > 1100 fold
EC50 (human (h) P2Y6R; read-out: Potency, EC50, P2Y6, 1321N1 astrocytoma cells expressing recombinant hP2Y6, mean ± SEM): 9 ± 1.9 nM
P2Y6R potency gain over immediate precursor 15 (human (h) P2Y6R; vs 15 lacking the fluorophore): 11 fold
Specific labeling of 1321N1 cells expressing the hP2Y1R (hP2Y1R): no specific labeling
% activation, P2Y4 (hP2Y4R): <50% ^c
EC50 (hP2Y2R): 2500 ± 660 nM
Activation of the hP2Y14R (hP2Y14R): did not activate
Compound: (N^4-(3-(AlexaFluor-NH-(CH2)6-triazole-(CH2)2-C≡C)-benzyloxy))-CDP [Compound 16]
Specific labeling of control 1321N1 cells [3]: no specific labeling
Cell-associated fluorescence, localization ([2]; 2 μM, 60 min incubation at 37 °C, confocal microscopy): receptor-dependent and mainly intracellular
Fluorescence of cells not expressing a P2YR [4]: no increase in fluorescence

Blockade of cell labeling by 100 μM UDP ([1]; 100 nM to 1 μM): could not be blocked
Compound: N^4-(3-(Cy5-NH-(CH2)6-triazole-(CH2)2-C≡C)-benzyloxy)-CDP [Compound 17]
Dependence of 1321N1 cell labeling on P2Y6R expression ([1]; 100 nM to 1 μM): independent of the expression of the P2Y6R
